Data as given in ChEMBL document CHEMBL1154152, “Synthesis of some novel bioactive 4-oxy/thio substituted-1H-pyrazol-5(4H)-ones via efficient cross-Claisen condensation” (2009).
Values after ≈ are worked out from the molar mass of the structure shown.

Legend:
Format in all cases: functional
[1] = test system: Escherichia coli; assay: Antibacterial activity against Escherichia coli ATTC 25922 after 24 hrs by disk diffusion method; conditions: for MIC: Escherichia coli, ATTC 25922, 24 h
Outline: (§1)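 Discs with each concentration, in triplicate, on nutrient agar seeded with fresh bacteria. Incubated 37 °C for 24 h, with solvent and growth controls. Zones of inhibition and MIC recorded.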

[2] = test system: Talaromyces marneffei; assay: Antifungal activity against Penicillium marneffei at 10 to 50 ug/ml after 3 to 4 days by serial plate dilution method
[3] = test system: Trichophyton mentagrophytes; assay: Antifungal activity against Trichophyton mentagrophytes at 10 to 50 ug/ml after 3 to 4 days by serial plate dilution method
[4] = test system: Pseudomonas aeruginosa; assay: Antibacterial activity against Pseudomonas aeruginosa ATTC 27853 after 24 hrs by disk diffusion method; conditions: for MIC: Pseudomonas aeruginosa, ATTC 27853, 24 h; outline: as §1
[5] = test system: Aspergillus flavus; assay: Antifungal activity against Aspergillus flavus at 10 to 50 ug/ml after 3 to 4 days by serial plate dilution method
[6] = test system: Klebsiella sp.; assay: Antibacterial activity against Klebsiella sp. after 24 hrs by disk diffusion method; conditions: for MIC: Klebsiella sp., 24 h; outline: as §1
[7] = test system: Staphylococcus aureus; assay: Antibacterial activity against Staphylococcus aureus ATCC 25923 after 24 hrs by disk diffusion method; conditions: for MIC: Staphylococcus aureus, ATCC 25923, 24 h; outline: as §1
[8] = test system: Trichophyton mentagrophytes; assay: Antifungal activity against Trichophyton mentagrophytes after 3 to 4 days by serial plate dilution method
[9] = test system: Talaromyces marneffei; assay: Antifungal activity against Penicillium marneffei after 3 to 4 days by serial plate dilution method
Outline: (§2)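 Sabouraud's agar made from peptone, D-glucose and agar, pH 5.7, and lawned with a fungal spore suspension in normal saline. Wells cut with an agar punch received 10–50 mg/ml test compound in DMSO; DMSO-only control plates. Triplicate plates kept at 37 °C for 3–4 days.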

[10] = test system: Aspergillus fumigatus; assay: Antifungal activity against Aspergillus fumigatus after 3 to 4 days by serial plate dilution method
[11] = test system: Aspergillus fumigatus; assay: Antifungal activity against Aspergillus fumigatus at 10 to 50 ug/ml after 3 to 4 days by serial plate dilution method
[12] = test system: Aspergillus flavus; assay: Antifungal activity against Aspergillus flavus after 3 to 4 days by serial plate dilution method; outline: as §2

MIC [1] | MIC [4] | MIC [6] | MIC [7] | MIC [8] | MIC [9] | MIC [10] | MIC [12] | Compound | inhibition zone (IZ) [1] | inhibition zone (IZ) [2] | inhibition zone (IZ) [3] | inhibition zone (IZ) [4] | inhibition zone (IZ) [5] | inhibition zone (IZ) [6] | inhibition zone (IZ) [7] | inhibition zone (IZ) [11]
6.25 µg/mL (≈ 25.2 µM) | 6.25 µg/mL (≈ 25.2 µM) | 6.25 µg/mL (≈ 25.2 µM) | 6.25 µg/mL (≈ 25.2 µM) | 6.25 µg/mL (≈ 25.2 µM) | 6.25 µg/mL (≈ 25.2 µM) | 6.25 µg/mL (≈ 25.2 µM) | 6.25 µg/mL (≈ 25.2 µM) | CC(C)CC1=NNC(=O)C1Sc1ccccc1 (configuration not stated) | 21 mm | 18 mm | 21 mm | 18 mm | 18 mm | 21 mm | 19 mm | 18 mm
6.25 µg/mL (≈ 30.6 µM) | 6.25 µg/mL (≈ 30.6 µM) | 6.25 µg/mL (≈ 30.6 µM) | 6.25 µg/mL (≈ 30.6 µM) | 6.25 µg/mL (≈ 30.6 µM) | 6.25 µg/mL (≈ 30.6 µM) | 6.25 µg/mL (≈ 30.6 µM) | 6.25 µg/mL (≈ 30.6 µM) | CCC1=NNC(=O)C1Oc1ccccc1 (configuration not stated) | 18 mm | 18 mm | 16 mm | 20 mm | 21 mm | 16 mm | 19 mm | 17 mm
6.25 µg/mL (≈ 26.7 µM) | 6.25 µg/mL (≈ 26.7 µM) | 6.25 µg/mL (≈ 26.7 µM) | 6.25 µg/mL (≈ 26.7 µM) | 6.25 µg/mL (≈ 26.7 µM) | 6.25 µg/mL (≈ 26.7 µM) | 6.25 µg/mL (≈ 26.7 µM) | 6.25 µg/mL (≈ 26.7 µM) | CC(C)C1=NNC(=O)C1Sc1ccccc1 (configuration not stated) | 18 mm | 19 mm | 16 mm | 17 mm | 18 mm | 16 mm | 20 mm | 20 mm
6.25 µg/mL (≈ 26.7 µM) | 6.25 µg/mL (≈ 26.7 µM) | 6.25 µg/mL (≈ 26.7 µM) | 6.25 µg/mL (≈ 26.7 µM) | 6.25 µg/mL (≈ 26.7 µM) | 6.25 µg/mL (≈ 26.7 µM) | 6.25 µg/mL (≈ 26.7 µM) | 6.25 µg/mL (≈ 26.7 µM) | CCC1=NNC(=O)C1SCc1ccccc1 (configuration not stated) | 17 mm | 19 mm | 17 mm | 20 mm | 17 mm | 17 mm | 16 mm | 17 mm
25 µg/mL (≈ 114 µM) | 6.25 µg/mL (≈ 28.4 µM) | 6.25 µg/mL (≈ 28.4 µM) | 6.25 µg/mL (≈ 28.4 µM) | 6.25 µg/mL (≈ 28.4 µM) | 6.25 µg/mL (≈ 28.4 µM) | 6.25 µg/mL (≈ 28.4 µM) | 6.25 µg/mL (≈ 28.4 µM) | COCC1=NNC(=O)C1Oc1ccccc1 (configuration not stated) | 12 mm | 17 mm | 17 mm | 17 mm | 18 mm | 20 mm | 17 mm | 20 mm
50 µg/mL (≈ 200 µM) | 50 µg/mL (≈ 200 µM) | 50 µg/mL (≈ 200 µM) | 6.25 µg/mL (≈ 25 µM) | 50 µg/mL (≈ 200 µM) | 50 µg/mL (≈ 200 µM) | 50 µg/mL (≈ 200 µM) | 50 µg/mL (≈ 200 µM) | COCC1=NNC(=O)C1SCc1ccccc1 (configuration not stated) | <10 mm | <10 mm | <10 mm | <10 mm | <10 mm | <10 mm | 17 mm | <10 mm
6.25 µg/mL (≈ 26.9 µM) | 6.25 µg/mL (≈ 26.9 µM) | 6.25 µg/mL (≈ 26.9 µM) | 6.25 µg/mL (≈ 26.9 µM) | 6.25 µg/mL (≈ 26.9 µM) | 6.25 µg/mL (≈ 26.9 µM) | 6.25 µg/mL (≈ 26.9 µM) | 6.25 µg/mL (≈ 26.9 µM) | CC(C)(C)C1=NNC(=O)C1Oc1ccccc1 (configuration not stated) | 18 mm | 21 mm | 19 mm | 20 mm | 16 mm | 18 mm | 16 mm | 18 mm
25 µg/mL (≈ 121 µM) | 6.25 µg/mL (≈ 30.3 µM) | 6.25 µg/mL (≈ 30.3 µM) | 6.25 µg/mL (≈ 30.3 µM) | 6.25 µg/mL (≈ 30.3 µM) | 6.25 µg/mL (≈ 30.3 µM) | 6.25 µg/mL (≈ 30.3 µM) | 6.25 µg/mL (≈ 30.3 µM) | CC1=NNC(=O)C1Sc1ccccc1 (configuration not stated) | 13 mm | 21 mm | 18 mm | 19 mm | 16 mm | 16 mm | 18 mm | 17 mm

The next lines start with the compound.

Compound | MIC [1] | MIC [4] | MIC [6] | MIC [7] | MIC [8] | MIC [9] | MIC [10] | MIC [12] | inhibition zone (IZ) [1] | inhibition zone (IZ) [2] | inhibition zone (IZ) [3] | inhibition zone (IZ) [4] | inhibition zone (IZ) [5] | inhibition zone (IZ) [6] | inhibition zone (IZ) [7] | inhibition zone (IZ) [11]
CC(C)CC1=NN(c2ccc(F)cc2)C(=O)C1Sc1ccccc1 (configuration not stated) | 25 µg/mL (≈ 73 µM) | 6.25 µg/mL (≈ 18.3 µM) | 6.25 µg/mL (≈ 18.3 µM) | 6.25 µg/mL (≈ 18.3 µM) | 6.25 µg/mL (≈ 18.3 µM) | 6.25 µg/mL (≈ 18.3 µM) | 6.25 µg/mL (≈ 18.3 µM) | 6.25 µg/mL (≈ 18.3 µM) | 13 mm | 19 mm | 18 mm | 20 mm | 20 mm | 19 mm | 19 mm | 19 mm
COc1ccc(OC2C(=O)NN=C2C)cc1 (configuration not stated) | 25 µg/mL (≈ 114 µM) | 50 µg/mL (≈ 227 µM) | 50 µg/mL (≈ 227 µM) | 6.25 µg/mL (≈ 28.4 µM) | 50 µg/mL (≈ 227 µM) | 50 µg/mL (≈ 227 µM) | 50 µg/mL (≈ 227 µM) | 50 µg/mL (≈ 227 µM) | 11 mm | <10 mm | <10 mm | <10 mm | <10 mm | <10 mm | 19 mm | <10 mm
CC(C)CC1=NN(C)C(=O)C1Oc1ccccc1 (configuration not stated) | 25 µg/mL (≈ 101 µM) | 6.25 µg/mL (≈ 25.4 µM) | 6.25 µg/mL (≈ 25.4 µM) | 6.25 µg/mL (≈ 25.4 µM) | 6.25 µg/mL (≈ 25.4 µM) | 6.25 µg/mL (≈ 25.4 µM) | 6.25 µg/mL (≈ 25.4 µM) | 6.25 µg/mL (≈ 25.4 µM) | 12 mm | 19 mm | 18 mm | 19 mm | 18 mm | 17 mm | 19 mm | 16 mm
Cc1cc(C2CCCCC2)n(O)c(=O)c1.NCCO [CICLOPIROX OLAMINE] | – | – | – | – | 3.12 µg/mL | 6.25 µg/mL | 6.25 µg/mL | 3.12 µg/mL | – | 23 mm | 27 mm | – | 27 mm | – | – | 26 mm
O=C(O)c1cn(C2CC2)c2cc(N3CCNCC3)c(F)cc2c1=O [CIPROFLOXACIN] | 6.25 µg/mL (≈ 18.9 µM) | 6.25 µg/mL (≈ 18.9 µM) | 6.25 µg/mL (≈ 18.9 µM) | 6.25 µg/mL (≈ 18.9 µM) | – | – | – | – | 32 mm | – | – | 28 mm | – | 24 mm | 23 mm | –
CC1=NNC(=O)C1OCc1cccc(Br)c1 (configuration not stated) | 25 µg/mL (≈ 88.3 µM) | 6.25 µg/mL (≈ 22.1 µM) | 6.25 µg/mL (≈ 22.1 µM) | 6.25 µg/mL (≈ 22.1 µM) | 6.25 µg/mL (≈ 22.1 µM) | 6.25 µg/mL (≈ 22.1 µM) | 6.25 µg/mL (≈ 22.1 µM) | 6.25 µg/mL (≈ 22.1 µM) | 11 mm | 18 mm | 20 mm | 18 mm | 19 mm | 19 mm | 21 mm | 18 mm
CCC1=NN(c2ccc(F)cc2)C(=O)C1Oc1ccccc1 (configuration not stated) | 25 µg/mL (≈ 83.8 µM) | 6.25 µg/mL (≈ 21 µM) | 6.25 µg/mL (≈ 21 µM) | 6.25 µg/mL (≈ 21 µM) | 6.25 µg/mL (≈ 21 µM) | 6.25 µg/mL (≈ 21 µM) | 6.25 µg/mL (≈ 21 µM) | 6.25 µg/mL (≈ 21 µM) | 14 mm | 17 mm | 21 mm | 18 mm | 19 mm | 20 mm | 16 mm | 21 mm
O=C1NN=C(COc2ccccc2)C1Oc1ccccc1 (configuration not stated) | 6.25 µg/mL (≈ 22.1 µM) | 6.25 µg/mL (≈ 22.1 µM) | 6.25 µg/mL (≈ 22.1 µM) | 6.25 µg/mL (≈ 22.1 µM) | 6.25 µg/mL (≈ 22.1 µM) | 6.25 µg/mL (≈ 22.1 µM) | 6.25 µg/mL (≈ 22.1 µM) | 6.25 µg/mL (≈ 22.1 µM) | 17 mm | 18 mm | 19 mm | 16 mm | 20 mm | 19 mm | 18 mm | 21 mm
O=C1NN=C(c2ccc(Cl)cc2)C1Oc1ccccc1 (configuration not stated) | 25 µg/mL (≈ 87.2 µM) | 50 µg/mL (≈ 174 µM) | 50 µg/mL (≈ 174 µM) | 6.25 µg/mL (≈ 21.8 µM) | 50 µg/mL (≈ 174 µM) | 50 µg/mL (≈ 174 µM) | 50 µg/mL (≈ 174 µM) | 50 µg/mL (≈ 174 µM) | 12 mm | <10 mm | <10 mm | <10 mm | <10 mm | <10 mm | 21 mm | <10 mm
CC(C)CC1=NNC(=O)C1Sc1ccc(Cl)cc1 (configuration not stated) | 25 µg/mL (≈ 88.4 µM) | 6.25 µg/mL (≈ 22.1 µM) | 6.25 µg/mL (≈ 22.1 µM) | 6.25 µg/mL (≈ 22.1 µM) | 6.25 µg/mL (≈ 22.1 µM) | 6.25 µg/mL (≈ 22.1 µM) | 6.25 µg/mL (≈ 22.1 µM) | 6.25 µg/mL (≈ 22.1 µM) | 11 mm | 20 mm | 19 mm | 17 mm | 18 mm | 16 mm | 18 mm | 17 mm
